Assay results from ChEMBL document CHEMBL2434951, “Synthesis and antimicrobial activity of polyhalobenzonitrile quinazolin-4(3H)-one derivatives” (2013).
Converted amounts (≈) assume the structure as drawn. The source made the active and inactive calls. No cut-off for these calls is given here.

Experiments:
Assay type in all cases: functional
Candida albicans = experiment: Antifungal activity against Candida albicans ATCC 10231 assessed as growth inhibition at 1000 ug/mL after 24 hrs by disk diffusion assay; settings: for zone of inhibition at 1000 µg/mL: ATCC 10231, 24 h, read-out: DIZ
How it was run: (§1)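 Disk diffusion on nutrient agar, inoculum spread evenly. Disks of 6 mm Whatman No. 1 paper, dry-heat sterilized at 121 °C for 1 h, soaked in test compound at 1000 (micro)g/mL. Norfloxacin and chlorothalonil disks as positive controls, DMSO disks as negative control. Plates incubated 24 h at 37 °C. Inhibition zone diameter measured in mm.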

Bacillus cereus [1] = experiment: Antibacterial activity against Bacillus cereus ATCC 14579 assessed as growth inhibition after 24 hrs by liquid dilution method
How it was run: (§2)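 Liquid (tube) dilution. Compounds and positive controls in DMSO at 11 concentrations from 0.98 upward. Each tube held 1 mL compound solution plus bacterial or fungal inoculum and sterile water. Incubated 24 h, then checked for turbidity; MIC is the lowest concentration without growth. Chlorothalonil, norfloxacin and fluconazole as standards.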

Bacillus cereus [2] = experiment: Antibacterial activity against Bacillus cereus ATCC 14579 assessed as growth inhibition at 1000 ug/mL after 24 hrs by disk diffusion assay; settings: ATCC 14579, 24 h, read-out: DIZ; how it was run: as §1
Escherichia coli [3] = experiment: Antibacterial activity against Escherichia coli ATCC 8099 assessed as growth inhibition after 24 hrs by liquid dilution method; how it was run: as §2
Staphylococcus aureus [4] = experiment: Antibacterial activity against Staphylococcus aureus ATCC 6538 assessed as growth inhibition at 1000 ug/mL after 24 hrs by disk diffusion assay; settings: for zone of inhibition at 1000 µg/mL: ATCC 6538, 24 h, read-out: DIZ; how it was run: as §1
Staphylococcus aureus [5] = experiment: Antibacterial activity against Staphylococcus aureus ATCC 6538 assessed as growth inhibition after 24 hrs by liquid dilution method; how it was run: as §2
Escherichia coli [6] = experiment: Antibacterial activity against Escherichia coli ATCC 8099 assessed as growth inhibition at 1000 ug/mL after 24 hrs by disk diffusion assay; settings: for zone of inhibition at 1000 µg/mL: ATCC 8099, 24 h, read-out: DIZ; how it was run: as §1
Pseudomonas aeruginosa [7] = experiment: Antibacterial activity against Pseudomonas aeruginosa ATCC 15442 assessed as growth inhibition after 24 hrs by liquid dilution method; how it was run: as §2
Pseudomonas aeruginosa [8] = experiment: Antibacterial activity against Pseudomonas aeruginosa ATCC 15442 assessed as growth inhibition at 1000 ug/mL after 24 hrs by disk diffusion assay; settings: ATCC 15442, 24 h, read-out: DIZ; how it was run: as §1

Row | Compound | zone of inhibition at 1000 µg/mL (Candida albicans) | MIC (Bacillus cereus [1]; ATCC 14579, 24 h) | zone of inhibition at 1000 µg/mL (Bacillus cereus [2]) | MIC (Escherichia coli [3]; ATCC 8099, 24 h) | zone of inhibition at 1000 µg/mL (Staphylococcus aureus [4]) | MIC (Staphylococcus aureus [5]; ATCC 6538, 24 h) | zone of inhibition at 1000 µg/mL (Escherichia coli [6]) | MIC (Pseudomonas aeruginosa [7]) | zone of inhibition at 1000 µg/mL (Pseudomonas aeruginosa [8]) | diameter of the inhibition zone (DIZ) (Candida albicans) | MIC (Pseudomonas aeruginosa [7]; ATCC 15442, 24 h) | diameter of the inhibition zone (DIZ) (Staphylococcus aureus [4]) | diameter of the inhibition zone (DIZ) (Escherichia coli [6]) | MIC (Bacillus cereus [1]) | MIC (Escherichia coli [3]) | MIC (Staphylococcus aureus [5])
1 | Cc1ccc(Nc2ccc(Nc3c(Cl)c(Cl)c(C#N)c(Cl)c3C#N)c3nc[nH]c(=O)c23)cc1C | 10 mm | 0.8 µg/mL (≈ 1.57 µM) | 11 mm | 83.3 µg/mL (≈ 163 µM) | 8.5 mm | 15.6 µg/mL (≈ 30.6 µM) | 10.8 mm | inactive | 9.4 mm | – | – | – | – | – | – | –
2 | N#Cc1c(Cl)c(Cl)c(Nc2ccccc2Nc2ccc([N+](=O)[O-])c3nc[nH]c(=O)c23)c(C#N)c1Cl | – | 41.7 µg/mL (≈ 79.2 µM) | 11.2 mm | 167 µg/mL (≈ 316 µM) | 7.3 mm | 250 µg/mL (≈ 475 µM) | 7 mm | – | 6.7 mm | inactive | 125 µg/mL (≈ 237 µM) | – | – | – | – | –
3 | N#Cc1c(F)c(Cl)c(Nc2ccc(Nc3ccc(Cl)cc3)c3c(=O)[nH]cnc23)c(C#N)c1F | 8.5 mm | 41.7 µg/mL (≈ 86.3 µM) | 10.4 mm | 208 µg/mL (≈ 431 µM) | 9.7 mm | 20.8 µg/mL (≈ 43 µM) | 9 mm | – | 12 mm | – | 500 µg/mL (≈ 1030 µM) | – | – | – | – | –
4 | Cc1cccc(Nc2ccc(Nc3c(Cl)c(F)c(C#N)c(F)c3C#N)c3nc[nH]c(=O)c23)c1 | 9.5 mm | 292 µg/mL (≈ 630 µM) | 10 mm | 500 µg/mL (≈ 1080 µM) | 9.8 mm | 500 µg/mL (≈ 1080 µM) | 9.3 mm | – | 10 mm | – | 417 µg/mL (≈ 900 µM) | – | – | – | – | –
5 | Cc1ccc(Nc2c(Cl)c(Cl)c(C#N)c(Cl)c2C#N)c(Nc2ccc([N+](=O)[O-])c3nc[nH]c(=O)c23)c1 | 7.5 mm | 52.1 µg/mL (≈ 96.3 µM) | 10.7 mm | 417 µg/mL (≈ 771 µM) | 9.3 mm | 500 µg/mL (≈ 925 µM) | 9 mm | – | 9.5 mm | – | 417 µg/mL (≈ 771 µM) | – | – | – | – | –
6 | Cc1ccccc1Nc1ccc(Nc2c(Cl)c(Cl)c(C#N)c(Cl)c2C#N)c2nc[nH]c(=O)c12 | – | 0.5 µg/mL (≈ 1.01 µM) | 10.5 mm | 125 µg/mL (≈ 252 µM) | 10 mm | 52.1 µg/mL (≈ 105 µM) | 12.5 mm | – | 9 mm | inactive | 83.4 µg/mL (≈ 168 µM) | – | – | – | – | –
7 | Nc1ccc(Nc2ccccc2)c2c(=O)[nH]cnc12 | – | 125 µg/mL (≈ 495 µM) | 9.5 mm | 208 µg/mL (≈ 826 µM) | – | 208 µg/mL (≈ 824 µM) | – | – | 7 mm | inactive | 250 µg/mL (≈ 991 µM) | inactive | inactive | – | – | –
8 | Cc1ccccc1Nc1ccc(N)c2nc[nH]c(=O)c12 | 10 mm | 167 µg/mL (≈ 626 µM) | 6 mm | 250 µg/mL (≈ 939 µM) | 8 mm | 250 µg/mL (≈ 939 µM) | 9 mm | – | 8.5 mm | – | 417 µg/mL (≈ 1560 µM) | – | – | – | – | –
9 | N#Cc1c(Cl)c(Cl)c(Nc2ccc(Nc3ccccc3)c3c(=O)[nH]cnc23)c(C#N)c1Cl | 10.3 mm | 0.5 µg/mL (≈ 1.04 µM) | 11.7 mm | 250 µg/mL (≈ 519 µM) | 10 mm | 125 µg/mL (≈ 259 µM) | 11 mm | – | 11.3 mm | – | 83.4 µg/mL (≈ 173 µM) | – | – | – | – | –
10 | Cc1ccc(Nc2ccc(Nc3c(Cl)c(Cl)c(C#N)c(Cl)c3C#N)c3nc[nH]c(=O)c23)cc1 | 9.5 mm | 0.7 µg/mL (≈ 1.41 µM) | 11 mm | 104 µg/mL (≈ 210 µM) | 9.3 mm | 10.4 µg/mL (≈ 21 µM) | 10.5 mm | – | 12 mm | – | 52.1 µg/mL (≈ 105 µM) | – | – | – | – | –
11 | Cc1ccccc1Nc1ccc(Nc2c(Cl)c(F)c(C#N)c(F)c2C#N)c2nc[nH]c(=O)c12 | 7.5 mm | 52.1 µg/mL (≈ 113 µM) | 10.8 mm | 208 µg/mL (≈ 450 µM) | 10.3 mm | 208 µg/mL (≈ 450 µM) | 9.7 mm | – | 9.5 mm | – | 208 µg/mL (≈ 450 µM) | – | – | – | – | –
12 | Nc1ccc(Nc2cccc(Cl)c2)c2c(=O)[nH]cnc12 | – | – | 6 mm | – | 6.5 mm | – | 6 mm | inactive | 6.5 mm | inactive | – | – | – | inactive | inactive | inactive
13 | Cc1cccc(Nc2ccc(Nc3c(Cl)c(Cl)c(C#N)c(Cl)c3C#N)c3nc[nH]c(=O)c23)c1 | 10 mm | 1 µg/mL (≈ 2.02 µM) | 11 mm | 104 µg/mL (≈ 210 µM) | 9.7 mm | 5.2 µg/mL (≈ 10.5 µM) | 10.3 mm | inactive | 10 mm | – | – | – | – | – | – | –
14 | N#Cc1c(Cl)c(Cl)c(Nc2ccc(Nc3ccc(Cl)cc3)c3c(=O)[nH]cnc23)c(C#N)c1Cl | 9.5 mm | 83.3 µg/mL (≈ 161 µM) | 9 mm | 333 µg/mL (≈ 646 µM) | 8.8 mm | 4.7 µg/mL (≈ 9.11 µM) | 9 mm | – | 9.5 mm | – | 417 µg/mL (≈ 807 µM) | – | – | – | – | –
15 | N#Cc1c(F)c(Cl)c(Nc2ccc(Nc3ccccc3)c3c(=O)[nH]cnc23)c(C#N)c1F | 6 mm | 500 µg/mL (≈ 1110 µM) | 6 mm | – | 8.9 mm | – | – | – | 9.5 mm | – | 500 µg/mL (≈ 1110 µM) | – | inactive | – | inactive | inactive
